Measurements taken from paper PMC6605684 (The Journal of General Physiology, 2019).

Key:
Test in all cases: Inside-out patch-clamp of CFTR currents in transfected CHO cells
Format in all cases: cell-based
K190A-CFTR = K190A-CFTR (Homo sapiens, UniProt P13569, K190A)
How it was run: (§1)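 CFTR construct and GFP plasmid cotransfected into CHO cells, held at 27°C for 2–6 d. Inside-out patches at room temperature, −30 mV, NMDG-Cl solutions at pH 7.4. Channels preactivated with 25 IU PKA plus 2 mM MgATP, then test compound (max 40 µM) applied in 2 mM ATP. ATP-subtracted steady-state currents normalized to the 3 µM response in the same patch. Hill fit with base 0 and maximum 1; EC50 ± SD of fit; 3–7 patches per point.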

D924E-CFTR = D924E-CFTR (Homo sapiens, UniProt P13569, D924E)
How it was run: as §1

[1] = biological target: R347S-CFTR (ΔR-CFTR background) (Homo sapiens, UniProt P13569, R347S); settings: pH 7.4
How it was run: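 Channels in ATP exposed to test compound at pH 7.4; percent change of mean current scored. Perfusate then switched to pH 5.5, with or without prior compound exposure at pH 7.4. Fold increase taken as peak current at pH 5.5 divided by mean current at pH 7.4.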

S182A-CFTR = S182A-CFTR (Homo sapiens, UniProt P13569, S182A)
How it was run: as §1

S1141T/G551D-CFTR = S1141T/G551D-CFTR (Homo sapiens, UniProt P13569, G551D/S1141T)
How it was run: as §1

N1138L/G551D-CFTR = N1138L/G551D-CFTR (Homo sapiens, UniProt P13569, G551D/N1138L)
How it was run: as §1

F312A-CFTR = F312A-CFTR (Homo sapiens, UniProt P13569, F312A); settings: for ΔΔG: vs WT
Q237A-CFTR = Q237A-CFTR (Homo sapiens, UniProt P13569, Q237A)
How it was run: as §1

Y304F-CFTR = Y304F-CFTR (Homo sapiens, UniProt P13569, Y304F)
How it was run: as §1

WT-CFTR = WT-CFTR (Homo sapiens, UniProt P13569)
How it was run: as §1

F229A-CFTR = F229A-CFTR (Homo sapiens, UniProt P13569, F229A)
How it was run: as §1

[2] = CHO, read-out: Efficacy (% increase) of currents by GLPG1837

K190A-CFTR, sequence (P13569 whole entry K190A): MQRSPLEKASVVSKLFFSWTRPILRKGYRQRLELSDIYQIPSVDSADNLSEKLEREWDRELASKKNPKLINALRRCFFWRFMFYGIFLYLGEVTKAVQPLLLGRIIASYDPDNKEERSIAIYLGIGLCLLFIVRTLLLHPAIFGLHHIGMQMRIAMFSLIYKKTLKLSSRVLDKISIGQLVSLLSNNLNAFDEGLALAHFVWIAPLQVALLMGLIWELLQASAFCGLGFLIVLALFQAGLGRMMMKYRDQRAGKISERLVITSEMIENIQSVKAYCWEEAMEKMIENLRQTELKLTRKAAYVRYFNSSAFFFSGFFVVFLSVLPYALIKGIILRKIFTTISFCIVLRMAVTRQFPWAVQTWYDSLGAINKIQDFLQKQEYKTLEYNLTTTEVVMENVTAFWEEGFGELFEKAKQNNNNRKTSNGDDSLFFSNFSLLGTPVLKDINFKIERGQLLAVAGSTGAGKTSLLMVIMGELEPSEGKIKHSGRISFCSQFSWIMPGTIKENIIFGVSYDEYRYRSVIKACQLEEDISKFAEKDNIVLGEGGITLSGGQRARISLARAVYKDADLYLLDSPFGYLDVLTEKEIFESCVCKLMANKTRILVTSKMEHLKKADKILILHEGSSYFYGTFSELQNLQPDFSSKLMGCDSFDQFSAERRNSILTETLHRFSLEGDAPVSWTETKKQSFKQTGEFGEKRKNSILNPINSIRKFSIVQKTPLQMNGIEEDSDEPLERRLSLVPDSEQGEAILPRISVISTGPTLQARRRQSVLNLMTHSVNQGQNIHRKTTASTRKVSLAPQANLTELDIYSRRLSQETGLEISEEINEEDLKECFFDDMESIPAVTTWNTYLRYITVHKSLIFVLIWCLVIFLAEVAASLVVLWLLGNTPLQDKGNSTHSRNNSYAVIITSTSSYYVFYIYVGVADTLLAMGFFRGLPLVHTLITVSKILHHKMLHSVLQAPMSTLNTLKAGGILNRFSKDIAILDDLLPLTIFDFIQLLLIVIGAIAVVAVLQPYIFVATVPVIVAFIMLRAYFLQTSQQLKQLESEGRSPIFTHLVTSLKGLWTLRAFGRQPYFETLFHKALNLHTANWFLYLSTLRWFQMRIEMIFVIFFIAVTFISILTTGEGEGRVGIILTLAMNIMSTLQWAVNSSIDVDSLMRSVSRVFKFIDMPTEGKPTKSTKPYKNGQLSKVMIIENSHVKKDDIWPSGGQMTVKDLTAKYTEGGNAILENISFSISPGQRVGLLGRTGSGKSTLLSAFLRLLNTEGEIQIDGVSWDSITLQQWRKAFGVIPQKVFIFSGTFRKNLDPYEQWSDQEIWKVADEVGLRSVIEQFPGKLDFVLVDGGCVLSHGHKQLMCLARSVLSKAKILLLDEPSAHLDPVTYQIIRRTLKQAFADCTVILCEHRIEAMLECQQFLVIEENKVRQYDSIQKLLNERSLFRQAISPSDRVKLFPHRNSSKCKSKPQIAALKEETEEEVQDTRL
F229A-CFTR, sequence (P13569 whole entry F229A): as the sequence (P13569 whole entry K190A) above, with A190K, F229A counted along it
WT-CFTR, sequence (P13569 whole entry): as the sequence (P13569 whole entry K190A) above, with A190K counted along it
Q237A-CFTR, sequence (P13569 whole entry Q237A): as the sequence (P13569 whole entry K190A) above, with A190K, Q237A counted along it
N1138L/G551D-CFTR, sequence (P13569 whole entry G551D/N1138L): as the sequence (P13569 whole entry K190A) above, with A190K, G551D, N1138L counted along it
D924E-CFTR, sequence (P13569 whole entry D924E): as the sequence (P13569 whole entry K190A) above, with A190K, D924E counted along it
S182A-CFTR, sequence (P13569 whole entry S182A): as the sequence (P13569 whole entry K190A) above, with S182A, A190K counted along it
F312A-CFTR, sequence (P13569 whole entry F312A): as the sequence (P13569 whole entry K190A) above, with A190K, F312A counted along it
Y304F-CFTR, sequence (P13569 whole entry Y304F): as the sequence (P13569 whole entry K190A) above, with A190K, Y304F counted along it
S1141T/G551D-CFTR, sequence (P13569 whole entry G551D/S1141T): as the sequence (P13569 whole entry K190A) above, with A190K, G551D, S1141T counted along it
R347S-CFTR (ΔR-CFTR background), sequence (P13569 1-633 R347S limits assumed): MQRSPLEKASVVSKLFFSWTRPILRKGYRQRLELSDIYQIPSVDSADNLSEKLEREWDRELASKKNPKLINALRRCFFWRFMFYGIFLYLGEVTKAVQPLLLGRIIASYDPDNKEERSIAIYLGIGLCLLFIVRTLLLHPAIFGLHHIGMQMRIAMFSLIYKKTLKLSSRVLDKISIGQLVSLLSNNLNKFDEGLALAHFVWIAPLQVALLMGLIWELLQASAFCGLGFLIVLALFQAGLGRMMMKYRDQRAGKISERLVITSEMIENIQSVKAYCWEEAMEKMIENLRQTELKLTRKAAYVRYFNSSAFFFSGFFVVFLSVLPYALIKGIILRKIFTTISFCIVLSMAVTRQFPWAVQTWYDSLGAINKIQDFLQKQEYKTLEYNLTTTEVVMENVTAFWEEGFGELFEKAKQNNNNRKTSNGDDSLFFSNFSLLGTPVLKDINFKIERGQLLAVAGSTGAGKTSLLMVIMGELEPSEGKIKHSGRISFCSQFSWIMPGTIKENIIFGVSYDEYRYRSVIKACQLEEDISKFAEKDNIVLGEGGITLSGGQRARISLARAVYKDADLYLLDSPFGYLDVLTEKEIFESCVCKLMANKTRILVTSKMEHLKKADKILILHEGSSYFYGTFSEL
R347S-CFTR (ΔR-CFTR background), sequence (P13569 837-1480 limits assumed): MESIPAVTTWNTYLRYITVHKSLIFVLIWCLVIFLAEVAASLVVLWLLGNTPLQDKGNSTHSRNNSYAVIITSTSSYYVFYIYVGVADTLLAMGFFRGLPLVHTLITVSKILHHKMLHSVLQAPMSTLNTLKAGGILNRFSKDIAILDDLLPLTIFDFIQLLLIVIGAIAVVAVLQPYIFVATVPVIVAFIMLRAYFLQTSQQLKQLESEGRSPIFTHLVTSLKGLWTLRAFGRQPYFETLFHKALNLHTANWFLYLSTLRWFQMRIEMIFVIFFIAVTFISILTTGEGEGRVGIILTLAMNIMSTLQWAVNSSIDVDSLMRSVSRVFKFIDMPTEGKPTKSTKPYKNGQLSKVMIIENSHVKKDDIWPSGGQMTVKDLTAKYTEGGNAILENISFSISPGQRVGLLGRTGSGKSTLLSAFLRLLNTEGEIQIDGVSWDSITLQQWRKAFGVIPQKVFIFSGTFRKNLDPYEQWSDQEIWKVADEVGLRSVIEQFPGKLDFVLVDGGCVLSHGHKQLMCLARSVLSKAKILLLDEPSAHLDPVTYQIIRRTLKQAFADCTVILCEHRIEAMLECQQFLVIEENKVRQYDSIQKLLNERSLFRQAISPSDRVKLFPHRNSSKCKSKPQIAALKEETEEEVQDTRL

**Q.** Which EC50 (K190A-CFTR) does the source give for `CC1(C)Cc2c(sc(NC(=O)c3ccn[nH]3)c2C(N)=O)C(C)(C)O1` [GLPG1837, N-(3-carbamoyl-5,5,7,7-tetramethyl-5,7-dihydro-4H-thieno[2,3-c]pyran-2-yl)-lH-pyrazole-5-carboxamide] here?
**A.** Its EC50 is 0.08 ± 0.01 µM.

**Q.** What about the Emax (K190A-CFTR; [2]) of the same compound?
**A.** The Emax was 61 ± 12%.

**Q.** What about the ΔΔG (K190A-CFTR; GLPG1837, vs WT) of the same compound?
**A.** Its ΔΔG is 0.698 kcal/mol.

**Q.** And the EC50 (D924E-CFTR)?
**A.** Its EC50 is 0.71 ± 0.07 µM.

**Q.** And the Emax (D924E-CFTR; [2])?
**A.** The Emax was 194 ± 8%.

**Q.** What about the ΔΔG (D924E-CFTR; GLPG1837, vs WT) of the same compound?
**A.** The ΔΔG was -0.595 kcal/mol.

**Q.** What about the “Effect of GLPG1837 on currents” value [1] of the same compound?
**A.** The value was “no effect”.

**Q.** What about the EC50 (S182A-CFTR) of the same compound?
**A.** The EC50 was 0.22 ± 0.04 µM.

**Q.** What about the Emax (S182A-CFTR; [2]) of the same compound?
**A.** The Emax was 138 ± 23%.

**Q.** And the ΔΔG (S182A-CFTR; GLPG1837, vs WT)?
**A.** The ΔΔG was 0.098 kcal/mol.

**Q.** And the EC50 (S1141T/G551D-CFTR)?
**A.** The EC50 was 1.74 ± 0.31 µM.

**Q.** And the ΔΔG (S1141T/G551D-CFTR; GLPG1837, vs G551D)?
**A.** Its ΔΔG is 0.136 kcal/mol.

**Q.** What about the EC50 (N1138L/G551D-CFTR) of the same compound?
**A.** Its EC50 is 0.08 ± 0.02 µM.

**Q.** What about the Emax (N1138L/G551D-CFTR; [2]) of the same compound?
**A.** Its Emax is 253 ± 32%.

**Q.** And the ΔΔG (N1138L/G551D-CFTR; GLPG1837, vs G551D)?
**A.** The ΔΔG was 1.96 kcal/mol.

**Q.** What about the Emax (F312A-CFTR; CHO, read-out: Efficacy (% increase) of currents by GLPG1837, 30 µM ATP) of the same compound?
**A.** Its Emax is 105 ± 12%.

**Q.** And the EC50 (F312A-CFTR; EC50 for GLPG1837, 30 µM ATP (Po ∼0.35))?
**A.** The EC50 was 1.3 ± 0.26 µM.

**Q.** And the EC50 (F312A-CFTR; EC50 for GLPG1837, 2 mM ATP)?
**A.** Its EC50 is 0.4 ± 0.13 µM.

**Q.** What about the ΔΔG (F312A-CFTR; GLPG1837, 30 µM ATP) of the same compound?
**A.** The ΔΔG was -0.954 kcal/mol.

**Q.** What about the ΔΔG (F312A-CFTR; GLPG1837, 2 mM ATP) of the same compound?
**A.** Its ΔΔG is -0.256 kcal/mol.

**Q.** And the EC50 (Q237A-CFTR)?
**A.** The EC50 was 0.92 ± 0.32 µM.

**Q.** What about the Emax (Q237A-CFTR; [2]) of the same compound?
**A.** The Emax was 615%.

**Q.** What about the ΔΔG (Q237A-CFTR; GLPG1837, vs WT) of the same compound?
**A.** The ΔΔG was -0.748 kcal/mol.

**Q.** And the EC50 (Y304F-CFTR)?
**A.** The EC50 was 2.28 ± 0.34 µM.

**Q.** What about the Emax (Y304F-CFTR; [2]) of the same compound?
**A.** Its Emax is 82 ± 12%.

**Q.** What about the ΔΔG (Y304F-CFTR; GLPG1837, vs WT) of the same compound?
**A.** The ΔΔG was -1.29 kcal/mol.

**Q.** What about the “Relaxation time constant upon removal of GLPG1837” value (Y304F-CFTR; mean, n = 5) of the same compound?
**A.** Its value is 5.5 ± 1.3.

**Q.** What about the EC50 (WT-CFTR) of the same compound?
**A.** The EC50 was 0.26 ± 0.04 µM.

**Q.** And the “Hill coefficient of the GLPG1837 effect” value (WT-CFTR)?
**A.** Its value is “≈ 1”.

**Q.** And the Emax (WT-CFTR; [2])?
**A.** The Emax was 115%.

**Q.** And the “Saturating concentration of GLPG1837” value (WT-CFTR; continuous presence of ATP)?
**A.** Its value is 3 µM.

**Q.** And the EC50 (F229A-CFTR)?
**A.** The EC50 was 0.46 ± 0.07 µM.

**Q.** And the Emax (F229A-CFTR; [2])?
**A.** The Emax was 135 ± 26%.

**Q.** And the ΔΔG (F229A-CFTR; GLPG1837, vs WT)?
**A.** The ΔΔG was -0.337 kcal/mol.
